Measured values pooled from the literature.
Protocols differ between the studies behind these lines.
Target: Tyrosine-protein kinase Blk (BLK, Homo sapiens, UniProt P51451)

| Compound | assay | setting | endpoint | value |
| --- | --- | --- | --- | --- |
| COc1ccc2cc(OCC3(C(=O)O)CN(C(=O)c4ccc(F)cc4)C3)ccc2c1 | cell-free assay, competition with immobilised ligand | 1 µM | remaining binding | 93% |
| C=CC(=O)Nc1cc(Nc2nccc(Nc3cc(Cl)c(F)cc3C(C)(C)O)n2)c(OC)cc1N1CC[C@@H](N(C)C)C1 | enzyme activity, inhibitor | 1 µM | inhibition | 90% |
| Cc1ccc(C(=O)Nc2ccc(CN3CCN(C)CC3)c(C(F)(F)F)c2)cc1C#Cc1cnc2cccnn12 | enzyme activity | 23.5 nM | remaining activity | 1.2% |
| Cc1cnc(NC2CCOCC2)nc1-n1cnc(C(=O)NC(CN)c2cc(F)cc(Cl)c2)c1 (centres unmarked) | enzyme activity, inhibitor, radiometric | 1 µM | remaining activity | 112% |
| COc1cc2ncnc(Nc3ccc(Oc4ccccc4)cc3C)c2cc1OC | enzyme activity, inhibitor | 1 µM | inhibition | 85% |
| O=C(Nc1cnn(-c2csc(C(=O)NC3COC3)c2)c1)Nc1ccccc1Cl | enzyme activity, inhibitor | 5 µM | remaining activity | 79.2% |
| CC(C)(O)[C@H]1CC[C@H](Nc2ccc3ncc(-c4cccc(C(F)(F)F)c4)n3n2)CC1 | enzyme activity, inhibitor | 1 µM | remaining activity | 37.5% |
| COc1cc2ncnc(Nc3ccc(F)c(Cl)c3)c2cc1OCCCN1CCOCC1 | cell-free assay | 0.5 µM | remaining signal | 87.7% |
| Cc1ccc(NC(=O)c2ccc(C)c(C(F)(F)F)c2)cc1C#Cc1nn(C2CCC(O)CC2)c2ncnc(N)c12 (centres unmarked) | cell-free assay | 10 µM | remaining signal | 0% |
| O=C(O)[C@H]1[C@H](Cn2nnc3ccccc3c2=O)CC[C@@H]1C(=O)c1ccc(OCCC2CCOCC2)cc1 | cell-free assay, competition with immobilised ligand | 1 µM | remaining binding | 100% |
| Nc1nc(Nc2ccc(S(N)(=O)=O)cc2)nn1C(=O)c1c(F)cccc1F | cell-free assay | 0.5 µM | remaining signal | 90.1% |
| CC(C)CC(=O)N1CCc2nc(-c3ccc(Br)cc3)nc(N(C)Cc3ccccc3)c2C1 | cell-free assay, competition with immobilised ligand | 0.1 µM | remaining binding | 84% |
| O=C1NC(=O)c2cc(Nc3ccc(F)cc3)c(Nc3ccc(F)cc3)cc21 | cell-free assay | 0.5 µM | remaining signal | 94.3% |
| CCOCCn1cc(C(=O)Nc2ccc(-n3nc(-c4cccnc4)cc3C(F)(F)F)cn2)ccc1=O | cell-free assay, competition with immobilised ligand | 1 µM | remaining binding | 89% |
| Nc1ncnc2occ(-c3ccc(NC(=O)Nc4cc(C(F)(F)F)ccc4F)cc3)c12 | cell-free assay | 20 µM | remaining signal | 0.45% |
| CN(C(=O)c1ccccc1)c1cc(N(C)c2ccc3c(c2)CCc2ccc(C(=O)NCCN4CCOCC4)cc2C3=O)ccc1F | cell-free assay, competition with immobilised ligand | 1 µM | remaining binding | 100% |
| CC(C)(C)c1nc2c(s1)c1nc(N)ncc1c1ccc(NS(=O)(=O)c3c(F)cccc3F)c(F)c12 | enzyme activity, inhibitor, radiometric | 1 µM | remaining activity | 52% |
